Assay results from PubChem BioAssay AID434971 (Sanford-Burnham Center for Chemical Genomics, 2010).
Among all 11,000 compounds or so, about 510 (4.6%) were called active. This is one part of a sample in which actives are shown more often than they occur.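 Rule for the calls: active = inhibition of at least 40% at 10 µM in either of the two replicates; inactive = the rest.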

Test system: intestinal alkaline phosphatase [Mus musculus]
Test: mouse intestinal phosphatase enzyme inhibition – biochemical, luminescence, single concentration, confirmation (AID 434971);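 note: plate controls were DMSO wells with enzyme for no effect and buffer wells lacking enzyme for full effect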
Settings: purified mouse IAP, CDP-Star luminescence, 30 min; at 10 µM; hits give high values
Method in brief: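 System: mouse IAP enzyme; medium: DEA buffer containing ZnCl2 and MgCl2; also added: CDP-Star as the luminogenic phosphatase substrate; dosing: test compound delivered in DMSO; timing: 30 min enzyme-substrate-compound incubation at room temperature; detection: luminescence from CDP-Star dephosphorylation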

inhibition, inactive:
Cc1cc(NC(=O)Nc2ccc(Cl)cc2)n(-c2ccccc2)n1 -107%
Cc1cc(C)cc(NC(=O)NC2CCCCCCC2)c1 -237%
COc1ccc(NC(=O)NC2CC3CCCC(C2)N3Cc2ccccc2)cc1 (stereo not given) -171%
CCn1cc(CN2CCC(C(=O)Nc3cccc(-c4cccc(Cl)c4)c3)CC2)cn1 -329%
COc1ccc(CN2CCC(n3nccc3NC(=O)CCCc3ccccc3)CC2)cc1C -140%
O=C(Nc1cccc(-c2cccc(Cl)c2)c1)C1CCN(C2CCC2)CC1 -294%
C#CCOCCOCCOCCNc1nc(N2CCN(C(=O)CCCCCCCCCCNC(=O)Cn3cc(CCCCCN)nn3)CC2)nc(N2CCN(C(=O)CCCCCCCCCCNC(=O)[C@H](CO)n3cc(CCCSC)nn3)CC2)n1 -153%
Cc1ccc(C)c(CN2CCC(CNC(=O)Nc3ccc(C)c(F)c3)CC2)c1 -116%
OCCCN1c2ccccc2Nc2nnc(-c3ccccc3)cc21 -208%
CCc1ccc(NC(=O)NC(C)c2ccc3c(c2)OCO3)cc1 (stereo not given) -166%
COC(=O)c1ccc(NC(=O)Nc2ccc(C)cc2)cc1 -115%
Cc1cccc(CN2CCC(CNC(=O)Nc3ccc(F)c(Cl)c3)CC2)c1 -115%
CCn1cc(CN2CCC(C(=O)Nc3cccc(-c4cccc(Cl)c4)c3)CC2)c(C)n1 -396%
CC(C)S(=O)(=O)c1csc(NC(=O)Nc2ccc(Cl)cc2)c1Cl -116%
O=C(Nc1cccc(F)c1)NC1CCCCCCC1 -142%
c1ccc(-c2cc3c(NCC4COc5ccccc5O4)ncnc3s2)cc1 (stereo not given) -97.1%

inhibition, active:
Cc1ccc(Cc2cnc(N)s2)o1 58.5%
O=[N+]([O-])c1cc(Cl)cc(/C=N/NC(=S)Nc2cc(S(=O)(=O)N3CCOCC3)ccc2Cl)c1O 40.3%
O=c1[nH]c(=S)[nH]c2[nH]c(=S)[nH]c12 81.9%
Oc1ccc(CNc2ccccc2O)cc1 41.2%
COc1cc(/C=N\Nc2nc(-c3cccs3)c(NC(C)=O)s2)ccc1O 47%
Clc1ccccc1CSc1nnc(-c2ccco2)c(-c2ccco2)n1 71.8%
O=C(Nc1nc(-c2ccco2)c(-c2ccco2)s1)c1ccco1 74.3%
COc1ccc(OC)c(Nc2nc(-c3ccc(O)c(O)c3)cs2)c1 74.3%
Nc1ccc2nc3c(=O)[nH]c(=S)[nH]c3nc2c1 78.3%
O=C(CCCN1C(=O)/C(=C\c2ccco2)SC1=S)Nc1cccc2ccccc12 49.1%
NS(=O)(=O)c1ccc(-c2ccc(/C=C3\SC(=O)NC3=O)o2)cc1 68.1%
c1ccc(CSc2nnc(-c3ccco3)c(-c3ccco3)n2)cc1 69%
CCN(c1ccccc1)S(=O)(=O)c1ccc2[nH]c(=O)[nH]c2c1 73.4%
COc1cc(C(=O)Nn2c(O)c(C3=c4ccccc4=NC3=O)sc2=S)ccc1O 93.1%
COc1cccc(/C=N\NC(=O)C2=NNC(=O)C2C)c1O (stereo not given) 60.2%
O=c1ccc2c(-c3ccccc3S(=O)(=O)O)c3ccc(O)c(O)c3oc-2c1O 79.7%
Oc1cc(O)c2c(c1)OC(c1ccc(O)c(O)c1)C(O)C2 (stereo not given) 84.5%
O=C(CCCN1C(=O)/C(=C/c2ccco2)SC1=S)Nc1ccccc1 49.1%
COc1ccccc1-n1c(-c2cc(-c3ccco3)[nH]n2)n[nH]c1=S 68.7%
